Assays:
[1] = Compound was tested for the backward reaction of conversion of vitamin D to previtaminD; assay type: ADME
How it was run: (§1)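 Vitamin/previtamin ratio read by 1H-NMR integration. Kinetics run in triplicate over 59.8–89.7 °C with Arrhenius treatment; 1α-hydroxy analogue run once at 80 °C. Equilibrium constant at 80 °C taken after prolonged heating from either isomer.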

[2] = Compound was tested for rate constant for the transformation of vitamin to previtamin; assay type: ADME; how it was run: as §1
[3] = Compound was tested for rate constant for the forward reaction of isomerization of previtamin D to vitamin D; assay type: ADME; how it was run: as §1
[4] = Keq (k1/1-k) for the transformation of vitamin D to previtamin D; assay type: ADME; how it was run: as §1
[5] = test system: vitamin D receptor (Gallus gallus); experiment: Compound was evaluated for chick vitamin D receptor relative competitive induces (relative to alpha, 25-(OH2)-D3)
[6] = Compound was tested for the backward reaction of conversion of vitamin D to previtamin D; assay type: ADME; how it was run: as §1

Compound | k-1 [1] | Log A [2] | k1 [3] | Keq [4] | RCI [5] | k-1 [6]
CC1=C(/C=C\C2=CCC[C@@]3(C)[C@@H]2CC[C@@H]3[C@H](C)CCCC(C)(C)O)CC(O)CC1 (some centres undefined) |  |  |  |  | 0.011 | 
C=C1CC[C@H](O)C/C1=C/C=C1\CCC[C@]2(C)[C@@H]([C@H](C)CCCC(C)C)CC[C@@H]12 [CHOLECALCIFEROL] |  | 10.7 s-1 |  |  |  | 
CC1=C(/C=C\C2=CCC[C@@]3(C)[C@@H]2CC[C@@H]3[C@H](C)CCCC(C)(C)O)C[C@@H](O)C[C@@H]1O |  |  |  |  | 1.6 | 

Second part, the compound after the results:

k-1 [1] | Log A [2] | k1 [3] | Keq [4] | RCI [5] | k-1 [6] | Compound
7.6e-05 s⁻¹ | 9.9 s-1 | 0.000563 s⁻¹ | 7.3 |  |  | C=C1/C(=C\C=C2/CCC[C@]3(C)[C@@H]([C@H](C)CCCC(C)(C)O)CC[C@@H]23)C[C@@H](O)C[C@@H]1O [CALCITRIOL]
 | 8.5 s-1 | 4.92e-05 s⁻¹ | 0.058 |  | 0.000845 s⁻¹ | C=C1CC[C@H](O)C/C1=C/C=C1\CCC[C@@]2(C)[C@@H]1CC[C@@H]2[C@H](C)CCCC(C)(C)O
0.000135 s⁻¹ |  | 0.000502 s⁻¹ | 3.8 |  |  | C=C1CC[C@H](O)C/C1=C/C=C1\CCC[C@]2(C)[C@@H]([C@H](C)CCCC(C)(C)O)CC[C@@H]12 [CALCIFEDIOL ANHYDROUS]
